The list is a sample of the results.
PGC1a acetyl up: raises PGC1a acetylation signal in U2OS cells; AID 651723; actives 0.21% (n = 350,000); U2OS PGC1a acetylation AlphaScreen, overnight; activation, % at 15.6 µM;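 active = every replicate reaching activation of at least 50%, whatever the mean replicate activation; inconclusive = replicates that disagree or another doubt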;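 note: hits raise the AlphaScreen acetylation signal above neutral controls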
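System: flag-PGC1a/GCN5 U2OS cells / Input: 7000 cells/well / Compound: single test concentration per compound / Incubation: overnight compound treatment, 37 °C / Technique: AlphaScreen on lysates with anti-acetyl-lysine antibody, acceptor and donor beads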
G6PC hep suppr: PGC-1a acetylation activator altering hepatocyte G6PC expression | G6PC suppression (normalized activity, % of positive control; higher = more suppression), % at 26 µM | 240 tested, under 10 active | shares compounds with PGC1a acetyl up | primary mouse hepatocytes, G6PC mRNA qPCR, forskolin | AID 743463;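 active = dose curves showing G6PC suppression whose half-maximal dose is at most twice the top valid dose; inconclusive = flat curves with moderate negative activity, or unreliable fits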;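 note: G6PC expression relative to GAPDH housekeeping gene as delta delta Ct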
PCK1 hep suppr: hepatocyte PCK1 expression change via PGC-1a acetylation activation. shares compounds with PGC1a acetyl up. primary mouse hepatocytes, PCK1 mRNA qPCR, forskolin-stimulated. PCK1 expression decrease, unspecified at 26 µM. 230 tested, under 10 active;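 active = compounds lowering PCK1 expression whose fitted half-maximal concentration is at most twice the top tested dose; inconclusive = flat fit with moderate opposite-direction effect, or poor fit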;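 note: higher delta delta Ct means lower PCK1 expression so positive values indicate hits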
PGC1a hep suppr: PGC-1a acetylation activator altering hepatocyte PGC-1a expression | shares compounds with PGC1a acetyl up | primary mouse hepatocytes, PGC-1a mRNA qPCR, forskolin; top dose 26 µM | max activity (PGC-1a expression decrease), % | 240 tested, under 10 active | AID 743467;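 active = compound lowering PGC-1a expression with fitted half-maximal concentration at most twice its top tested dose; inconclusive = flat curve with moderate opposite-direction effect, or poor fit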
Of the large screens only hits and unclear results are named; the others gave an inactive call (follow-up assays come after a bar, where shown).

Cc1ccc(Sc2ncnc3onc(C)c23)c(C)c1	none
CCN1CCN(c2nnc(-c3ccccc3)c3ccccc23)CC1	none
CCN(CC)CC(=O)N1c2ccccc2CCc2ccc(NC(=O)c3cc(OC)c(OC)c(OC)c3)cc21	none | G6PC hep suppr inactive | PCK1 hep suppr inconclusive | PGC1a hep suppr inactive
COC(=O)c1ccc(OC)c(OC2CCCC2)c1	none
N#Cc1ccc(CCc2ccccc2)[nH]c1=O	none
CCN1C(=O)CCCc2ccccc21	none
CCCC(=O)C1=C(O)C(C(=O)OC)C(C)(C)CC1=Nc1ccc(OC)cc1 (configuration not stated)	none
COc1ccc(NC(=O)N(C)C[C@H]2OCc3ccccc3-c3c(n(C)c4ccccc34)C(=O)N([C@@H](C)CO)C[C@H]2C)c(OC)c1	PGC1a acetyl up 85 | G6PC hep suppr inactive | PCK1 hep suppr inactive | PGC1a hep suppr inactive
COc1cccc(NC(=O)c2ccccc2-c2ccccc2C(=O)O)c1	none
Cc1[nH]c2ccc(C(C)C)cc2c1CC(=O)O	none
C=CCc1ccc(OCCCCNC(C)CC)c(OC)c1 (configuration not stated)	none
CCn1c2ccccc2c2cc(/C=N/n3cn[nH]c3=S)ccc21	none
Oc1ccc(C2CNCCc3c2cc(O)c(O)c3Cl)cc1 (configuration not stated)	none
O=C(c1cc(-c2ccccc2)nc2ccccc12)N1N=C(C(F)F)CC1(O)C(F)F (configuration not stated)	none
CCN(CC)c1ccc(NC2=C(Cl)C(=O)c3ccccc3C2=O)cc1	none
CCc1nccn1S(=O)(=O)c1cc(C)c(OC)cc1C	none
CCn1c(C)c(C)c2cc(C(=O)NCCN3CCOCC3)ccc21	none
Cc1cc(OCC(=O)O/N=C(\N)c2ccccc2)cc(C)c1Cl	none
O=C(Nc1nc2ccsc2c(=O)s1)C1CCC1	none
O=C(Nc1ccc2c(c1)OCO2)C1CCN(c2ccc(S(=O)(=O)N3CCOCC3)cc2)CC1	none | G6PC hep suppr inactive | PCK1 hep suppr inactive | PGC1a hep suppr inactive
CCO[C@H]1OC(C(=O)Nc2ccccc2)=C[C@@H](c2csc3ccccc23)[C@@H]1CCCO	none
CC(=O)n1nc2nc(C)cc(C)c2c1N	none
CCOC(=O)C1=C(C)N=c2s/c(=C\c3cccc(OCC(=O)O)c3)c(=O)n2C1c1ccccc1OC (configuration not stated)	none
O=C(CSc1nc2cc(Cl)ccc2s1)NCC1CCCO1 (configuration not stated)	none
CN(Cc1cnc2nc(N)nc(N)c2n1)c1ccc(C(=O)N[C@@H](CCC(=O)O)C(=O)O)cc1	none
O=C(O)c1ccccc1C(=O)N1CCN(C(=O)c2ccccc2Cl)CC1	none
COc1ccc(NC(=O)[C@H](Cc2c[nH]c3ccccc23)NC(=O)[C@@H]2Cc3ccccc3CN2)cc1	none
Cc1ccc(-n2cccn2)c(CN2CCCC(C(=O)c3sccc3C)C2)c1 (configuration not stated)	PGC1a acetyl up 68 | PGC1a hep suppr inconclusive
C(=N\Nc1nc2ccccc2[nH]1)/c1ccc2ncccc2c1	none
C[C@@H]1CN([C@H](C)CO)C(=O)c2c(c3ccccc3n2C)-c2ccccc2CO[C@@H]1CN(C)C(=O)Nc1ccccc1C(F)(F)F	PGC1a acetyl up 96 | G6PC hep suppr inactive | PCK1 hep suppr inactive | PGC1a hep suppr inactive
O=C(NCC1CC1)Nc1ccccc1F	none
COc1ccc(N=C2SCC(c3ccc(C)cc3)=NN2CCO)cc1	none
c1ccc(-c2c(-c3ccccc3)n(Cc3ccco3)c3ncnc(NCCCn4ccnc4)c23)cc1	PGC1a acetyl up 125 | G6PC hep suppr inactive | PCK1 hep suppr inactive | PGC1a hep suppr inactive
Cc1cc(N2CCN(C)CC2)nc2ccc(NC(=S)N3CCN(c4cccc(Cl)c4)CC3)cc12	none
Cc1oc2c(c1C(=O)c1ccccc1)C(=O)C(=O)c1ccccc1-2	none
CCOCCCNC(=O)c1ccccc1SC	none
O=C(NCc1csc(-c2cccs2)n1)c1cccc(Cl)c1	none | G6PC hep suppr inactive | PCK1 hep suppr inactive | PGC1a hep suppr inactive
NC(=O)Cn1cc(C(=O)c2cccs2)c2ccccc21	PGC1a acetyl up inconclusive | PCK1 hep suppr inactive | PGC1a hep suppr inactive
O=[N+]([O-])c1nn(-c2ccc(Cl)cc2)n(O)c1=NCc1ccncc1	none
c1coc(CN(Cc2cccs2)Cc2nnnn2C2CCCCC2)c1	PGC1a acetyl up inconclusive | G6PC hep suppr inactive | PCK1 hep suppr inactive | PGC1a hep suppr inconclusive
COC(=O)C(Nc1ccccc1Cl)(c1cc(C)c(O)c(C)c1)C(F)(F)F (configuration not stated)	PGC1a acetyl up 69 | G6PC hep suppr inactive | PCK1 hep suppr inactive | PGC1a hep suppr inconclusive
CC(C)(O)c1cc(=O)sc2nc3ccccc3n12	none
Cc1ccc(-c2n[nH]c(=S)n2/N=C/c2cccn2C)cc1	none
O=C(C(Cc1ccccc1)n1cccc1)N1CCN(c2ccccc2)CC1 (configuration not stated)	PGC1a acetyl up inconclusive | G6PC hep suppr inactive | PCK1 hep suppr inactive | PGC1a hep suppr inactive
O=C(c1ccccc1Nc1ccc(SC(F)F)cc1)N1CCCCCC1	PGC1a acetyl up 53 | G6PC hep suppr inactive | PCK1 hep suppr inactive | PGC1a hep suppr inactive
OC(CN1c2ccccc2Sc2ccccc21)Cn1nnc2ccccc21 (configuration not stated)	PGC1a acetyl up 76 | PCK1 hep suppr inactive | PGC1a hep suppr inactive
CN(C)c1ccnc2sc(C(N)=O)c(N)c12	none
CCCS(=O)(=O)N1CCCC(C(=O)NCCCOC(C)C)C1 (configuration not stated)	none
CCOC(=O)CNS(=O)(=O)c1cc(-c2nnc(Nc3ccc4c(c3)OCO4)c3ccccc23)ccc1C	PGC1a acetyl up 168 | G6PC hep suppr inactive | PCK1 hep suppr inactive | PGC1a hep suppr inactive
c1ccc(CN2OCC3Cn4c(nc5ccccc54)C32)cc1 (configuration not stated)	none
CN(C)c1ncnc2c1ncn2C1OC(CO)C(O)C1O (configuration not stated)	none
CC(C)(C)c1ccc(OCC(=O)NNC(=O)Nc2ccccc2)cc1	none
COc1ccc(/C=N/Nc2nncn2N)cc1Br	none
CCN(CC)c1ccc(N)cc1S(=O)(=O)Nc1ccccc1OC	PGC1a acetyl up 57 | G6PC hep suppr inactive | PCK1 hep suppr inactive | PGC1a hep suppr inactive
CCOC(=O)C1CCN(C(=O)CSc2ccc(Br)cc2)CC1	none
CC(C)(C)c1ccc(O)c(O)c1	none
Cc1ccc(S(=O)(=O)N(Cc2ccc(F)cc2)Cc2ccco2)cc1	PGC1a acetyl up 71 | G6PC hep suppr inactive | PCK1 hep suppr inactive | PGC1a hep suppr inconclusive
Cc1ccc2[nH]cc(C(=O)CN3CCN(c4ccccc4F)CC3)c2c1	none | G6PC hep suppr inactive | PCK1 hep suppr inactive | PGC1a hep suppr inactive
COc1cc2cc(C)c3nnc(SCC(=O)Nc4cc(C)on4)n3c2cc1OC	none
CCC(C)NC(=O)c1ccc2c(SCC(=O)O)c3c(nc2c1)CCCC3 (configuration not stated)	none
Cc1cc(C(=O)NNC(=S)NCc2ccccc2)no1	none
c1nc(NC2CCCCCC2)c2[nH]cnc2n1	none
CCOc1ccc(N2C(=O)CC(Cc3ccc(Br)cc3)C2=O)cc1 (configuration not stated)	none
COc1cc(O)c(C(CC(=O)N2CCOCC2)c2ccc(N(C)C)cc2)c(OC)c1 (configuration not stated)	none

Screening results: PubChem, Broad Institute
